PTEN del growth: growth suppression of PTEN-null HCT116, primary screen, cell-based, CellTiter-Glo | HCT116 PTEN-null viability, 60 h; stronger effect = lower value | viability, % at 10 µM | 140,000 compounds, 1.2% hits | AID 827, 2007;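 active = viability at or below a set limit, 4 SD under the median of all tested compounds, cut at about 3.7% in these data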;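 also: PTEN knockout HCT116 line with beta catenin targeted HCT116 as companion control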
L major viab: Leishmania major promastigote growth inhibition, primary screen; inhibition, % at 10 µM; 200,000 compounds, 9% hits; AID 1063, 2008; Leishmania major promastigotes, resazurin fluorescence viability; in the data active = inhibition above about 50%;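 also: promastigotes grown with compound for 44 hours at 28 °C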
TNAP inh hi DEA: human TNAP enzyme inhibitors, primary screen, biochemical, luminescent, high phosphate acceptor level, uHTS | purified TNAP, CDP-star luminescence, 1 M DEA | AID 1135, 2008 | 200,000 compounds, 0.03% hits | inhibition, % at 20 µM;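 active = over 50% inhibition of tissue-nonspecific alkaline phosphatase at 20 µM in the single-dose screen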;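 also: plate controls were DMSO wells for no effect and EDTA-quenched wells as full inhibition for full effect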
Target sequence (P05186 whole entry, looked up): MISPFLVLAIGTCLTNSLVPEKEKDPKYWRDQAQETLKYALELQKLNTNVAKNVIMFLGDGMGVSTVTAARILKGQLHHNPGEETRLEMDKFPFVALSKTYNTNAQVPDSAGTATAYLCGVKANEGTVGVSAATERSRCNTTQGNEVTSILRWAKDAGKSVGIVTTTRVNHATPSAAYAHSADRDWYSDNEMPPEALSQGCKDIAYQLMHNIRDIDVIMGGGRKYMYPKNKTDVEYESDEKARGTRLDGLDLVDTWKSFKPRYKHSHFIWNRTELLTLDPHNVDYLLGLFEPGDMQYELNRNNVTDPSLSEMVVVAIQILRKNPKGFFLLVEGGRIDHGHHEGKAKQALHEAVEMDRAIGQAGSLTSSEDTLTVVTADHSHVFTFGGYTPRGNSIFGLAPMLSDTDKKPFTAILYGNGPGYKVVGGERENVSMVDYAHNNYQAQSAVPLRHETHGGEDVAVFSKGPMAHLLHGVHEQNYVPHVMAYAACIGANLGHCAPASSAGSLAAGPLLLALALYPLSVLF
TNAP act hiacc: TNAP activators at high phosphate acceptor level, primary screen, biochemical, luminescence, uHTS; Alkaline phosphatase, tissue-nonspecific isozyme (Homo sapiens), P05186; purified TNAP, CDP-star luminescence, 1 M DEA, 30 min; stronger effect = higher value; 0 = EDTA background, 1 = DMSO-only activity; activation factor at 20 µM; 200,000 tested, under 10 active; AID 1136, 2008;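 active = activation factor at least 2 at 20 µM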
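Assay system: human TNAP; Input: enzyme diluted 1/800 final; Reagent: CDP-star luminogenic substrate at 100 µM final; Timing: 30 min, room temperature; Signal: luminescence; Evaluation: TNAP activation factor scaled between EDTA and DMSO control wells.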
TNAP inh noacc: human TNAP enzyme inhibitors, primary screen, biochemical, luminescent, no phosphate acceptor, uHTS; inhibition, % at 20 µM; Alkaline phosphatase, tissue-nonspecific isozyme (Homo sapiens), P05186; AID 1012, 2008; purified TNAP, CDP-star luminescence, 30 min; 200,000 compounds, 0.26% hits;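 active = tissue-nonspecific alkaline phosphatase inhibition above about 50% at 20 µM in the single-dose screen, limit read from the data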;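 also: 0% = DMSO negative control and 100% = EDTA positive control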
HCT116 bCat-KO: primary screen for growth suppressors in beta-catenin knockout HCT116 cells (colon tumor, human); HCT116 beta-catenin knockout viability, CellTiter-Glo, 60 h; stronger effect = lower value; viability, % at 10 µM; 140,000 compounds, 1.5% hits; AID 818, 2007;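 active = viability at or under a set limit, the compound median less 4 SD, cut at about 6% in these data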;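 also: 0% = Hyamine 1622 control at 20 µM and 100% = untreated cell control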
* hit, by the source's call; x = not tested or not shown. In the library only some 9.6% were active in any assay of this set; here they are far more common.

SMILES | PTEN del growth | L major viab | TNAP inh hi DEA | TNAP act hiacc | TNAP inh noacc | HCT116 bCat-KO
CCOC(=O)C1=NN(c2ccccc2)C(=O)/C1=C\c1ccc(N(C)C)cc1 | 51.9 | 88.5* | 4.9 | 1 | 12.2 | 64.7
CCOc1ccccc1CN1CCN(C2CCOCC2)CC1CCO (centres undefined) | x | -0.3 | 1.9 | 1 | -3.7 | x
Cc1cccc(C(=O)Nc2nccs2)c1[N+](=O)[O-] | 102.4 | 25.3 | -2.4 | 1 | -2.7 | 93.8
COc1ccc(C(C[N+](=O)[O-])c2c(-c3ccccc3)cc3ccccn23)cc1 (centres undefined) | 1.9* | 100.4* | -2.0 | 1 | -6.1 | 3.3*
CCOc1ccc(Cl)cc1S(=O)(=O)N1CCN(c2ccc(F)cc2)CC1 | 88.6 | 2.9 | -5.6 | 1.1 | -3.2 | 89.7
CC1=Nc2ccccc2/C1=C\c1sc(Nc2ccc(C)cc2)nc1O | 15.2 | 73.2* | 1.4 | 1 | -3.3 | 15.7
Cn1c(=O)c2c(ncn2CC(COCc2ccc(Cl)cc2)OCc2ccc(Cl)cc2)n(C)c1=O (centres undefined) | 50.0 | 100.2* | 0.1 | 1 | 0.5 | 59.1
CCCCn1c(=N)n(CC(O)COc2ccccc2)c2ccccc21 (centres undefined) | 40.9 | 54.9* | -5.6 | 1.1 | -6.9 | 51.4
CCOC(=O)C(=CN=C(N)Nc1nc2ccccc2o1)C(=O)OCC | x | 56.0* | -5.6 | 1.1 | -40.8 | x
Cc1ccc(-c2cc(-c3ccccc3C)[nH]n2)c(O)c1 | 35.9 | 32.2 | -0.2 | 1 | -8.7 | 23.4
COc1ccc(-c2[nH]ncc2CN2CCC(OCc3ccccc3)CC2)c(F)c1 | x | 1.9 | -6.2 | 1.1 | 45.4 | x
COc1ccc(C)cc1N(C(=O)c1ccccc1)c1nc2ccccc2s1 | 83.8 | 21.1 | -4.3 | 1 | -14.0 | 84.2
Cc1ccnc(NC(NC(=O)C(C)C)(C(F)(F)F)C(F)(F)F)c1 | 94.6 | -6.5 | 2.1 | 1 | -2.5 | 102.0
CC1CCCCC12NC(=O)N(CC(=O)NC(=O)Nc1ccc3c(c1)OCCO3)C2=O (centres undefined) | 104.2 | 0.2 | -1.4 | 1 | -7.9 | 101.3
CCCN1CCN(c2nc(-c3cccs3)nc3ccccc23)CC1 | 70.0 | 30.2 | -1.2 | 1 | 9.3 | 72.6
COc1ccc(-c2nc3c(c4nnc(SC(C)C(=O)Nc5ccccc5)n24)COC(C)(C)C3)cc1 (centres undefined) | 38.2 | 13.2 | 1.0 | 1 | -4.7 | 5.2*
Cc1cccc(OCC(=O)N2CCC(N3CCOCC3)CC2)c1 | 99.9 | 91.6* | -5.7 | 1.1 | -9.0 | 106.1
C/C(CC(C)(C)C1CCCCC1)=N\NC(N)=S | 12.7 | 100.5* | 5.6 | 0.9 | 5.6 | 4.6*
CCN(CC)CCOc1ncnc2c1oc1ccccc12 | 95.0 | 44.6 | -7.4 | 1.1 | 1.3 | 104.2
C/C(=N\Nc1ccc(F)cc1)c1ccncc1 | 102.8 | 84.4* | 1.6 | 1 | -8.1 | 100.8
CCCC(=O)Nc1nc2ccc(OCC)cc2s1 | 99.7 | 14.9 | 0.0 | 1 | 6.3 | 91.7
COc1ccc2[nH]cc(S(=O)(=O)c3ccc(C(C)C)cc3)c(=O)c2c1 | x | -7.4 | -4.0 | 1 | -8.6 | x
COc1ccc(S(=O)(=O)Nc2ccccc2Cl)cc1NC(C)=O | x | 3.0 | -8.7 | 1.1 | -5.6 | x
O=c1cc(O)c2ccccc2n1Cc1ccccc1 | x | -7.6 | -3.5 | 1 | -11.3 | x
Cc1cccc(CN2CCN(c3nc4nonc4nc3NC3CC3)CC2=O)c1 | x | -0.1 | -5.4 | 1.1 | -4.8 | x
SMILES | PTEN del growth | L major viab | TNAP inh hi DEA | TNAP act hiacc | TNAP inh noacc | HCT116 bCat-KO
O=C(/C=C/c1cccc([N+](=O)[O-])c1)N1CCN(S(=O)(=O)c2cccs2)CC1 | x | 66.0* | -0.2 | 1 | -6.9 | x
CC(=O)Nc1ccc2nc(CN3CCN(Cc4ccc(F)cc4)C(CCO)C3)ccc2c1 (centres undefined) | x | -4.1 | -5.3 | 1.1 | -1.6 | x
O=C(N/N=C/c1ccccn1)c1cc(-c2cccc3ccccc23)n[nH]1 | 54.2 | 72.7* | -0.4 | 1 | -47.1 | 59.8
Cc1ccccc1OCCCn1c(CO)nc2ccccc21 | x | 9.3 | 0.3 | 1 | -6.0 | x
CC1=C(C(=O)OCCc2ccccc2)C(c2ccsc2)NC(=O)N1C (centres undefined) | 75.2 | -2.4 | -6.0 | 1.1 | -6.3 | 72.4
COc1ccc(Cl)cc1Nc1nc(-c2sc(NC(=O)c3ccccc3)nc2C)cs1 | 1.1* | 41.1 | 0.6 | 1 | 0.0 | 1.2*
COc1ccc(CCNC(=O)CN(CCc2ccccc2)S(C)(=O)=O)cc1OC | x | -4.5 | 1.2 | 1 | -4.1 | x
CCN(CC)CCN(CC)Cc1ccccc1Br | 88.3 | 95.7* | -7.0 | 1.1 | 4.0 | 90.6
O=C(COC(=O)c1ccc([N+](=O)[O-])s1)NC(=O)NCc1ccccc1 | x | 92.9* | 1.5 | 1 | -6.3 | x
COc1ccc(OCC(=O)N/N=C(/C)Cc2ccccc2)cc1 | 102.6 | -2.2 | 2.1 | 1 | 0.3 | 105.4
COc1ccc(CN(Cc2ccc(OC)cc2)S(=O)(=O)c2ccc(-n3cnnn3)c(C)c2)cc1 | 80.7 | 49.3 | -0.9 | 1 | -4.0 | 68.3
Cc1ccc(SCCNC(=S)Nc2cc(C)cc(C)c2)cc1 | x | 65.2* | -11.0 | 1.1 | -49.3 | 101.5
CCCCC(=O)NC(=S)Nc1ccc(NC(=O)C(C)C)c(OC)c1 | x | -3.4 | -1.4 | 1 | -8.3 | x
CCOC(=O)c1ccc2nc(Nc3nc4ccc(F)cc4s3)sc2c1 | 96.7 | 43.5 | -1.1 | 1 | -213.4 | 83.2
O=c1c2ccccc2n2c(-c3ccc(F)cc3)nnc2n1Cc1ccccc1 | 78.9 | 56.1* | -3.0 | 1 | -11.2 | 86.8
Cc1cc(=O)oc(C)c1C(=O)O | 99.2 | -5.5 | 0.4 | 1 | -8.2 | 95.8
CCCCNC(=O)Cn1cnc2ccc(S(=O)(=O)N3CCC(C)CC3)cc2c1=O | x | -3.9 | -6.2 | 1.1 | -8.0 | x
N#CCCn1nnc2ccccc21 | 5.5 | -6.1 | -2.0 | 1 | -9.0 | 6.0*
Fc1ccc(-c2cn3cc(C(F)(F)F)cc(Cl)c3n2)cc1 | 70.9 | -1.8 | -2.6 | 1 | -9.6 | 88.3
OCCN1CCN(CC(O)COc2ccc3ccccc3c2)CC1 (centres undefined) | 117.1 | 90.9* | -0.5 | 1 | -6.1 | 101.3

Bioassay records (PubChem BioAssay)
